According to ChEMBL document CHEMBL4257580, “Tanshinone-IIA-Based Analogues of Imidazole Alkaloid Act as Potent Inhibitors To Block Breast Cancer Invasion and Metastasis in Vivo” (J Med Chem, 2018):
Active and inactive are the calls of the source. The rule behind the calls is not given here.

How the values were obtained:
[1] = test system: MDA-MB-231; assay: Antimetastasis activity in human MDA-MB-231 cells assessed reduction in stress fibers by measuring F-actin protein expression at 5 to 10 uM after 24 hrs by immunofluorescence based assay
[2] = test system: MDA-MB-231; assay: Antimetastasis activity in human MDA-MB-231 cells assessed as changes in cell morphology at 5 to 10 uM after 24 hrs by based laser confocal microscopy
[3] = test system: MDA-MB-231; assay: Induction of apoptosis in human MDA-MB-231 cells assessed as late apoptotic cells at 15 uM after 72 hrs by annexin-V/propidium iodide double staining based flow cytometry (reference value: 0.12%); assay type: functional
[4] = test system: MDA-MB-231; assay: Cell cycle arrest in human MDA-MB-231 cells assessed as accumulation at S phase at 5 uM after 72 hrs by propidium iodide staining based flow cytometry (reference value: 42.60%); assay type: functional
[5] = test system: MDA-MB-231; assay: Induction of apoptosis in human MDA-MB-231 cells assessed as up-regulation of PARP expression at 5 to 15 uM after 72 hrs by Western blot analysis; assay type: functional, cell-based
In short: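 Cells treated with 0, 5, 10 or 15 μM for 72 h. Lysates quantified by BCA, equal protein resolved on 10% tricine SDS-PAGE and transferred to nitrocellulose. Membranes blocked in 5% milk/TBST, then primary antibodies 1:1000 overnight at 4 °C and HRP secondary 1:2000 for 1 h at room temperature. Three independent experiments.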

[6] = test system: L02; assay: Antiproliferative activity against human L02 cells after 72 hrs by MTT assay; assay type: cell-based; details: L02, 72 h
In short: (§1)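 A549, HeLa, HepG2 and normal liver L02 cells kept in DMEM with 10% FBS at 37 °C under 5% CO2. Plated at 5×10^3 cells/well for 24 h, then treated with graded concentrations for 72 h. Viability measured by MTT reduction (5 h), formazan dissolved in DMSO and read at 570 nm. Three repeats.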

[7] = test system: MDA-MB-231; assay: Antiinvasive activity against human MDA-MB-231 cells assessed as reduction in number of black holes at 6 uM after 24 hrs by FITC-gelatin based confocal microscopy; assay type: functional, cell-based
In short: (§2)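 Coverslips coated with poly-L-lysine, fixed with glutaraldehyde, overlaid with 0.2% FITC-gelatin in PBS/2% sucrose and quenched with sodium borohydride. Cells (2×10^5/well) plated with 0, 3 or 6 μM at 37 °C for 24 h. Gelatin degradation, seen as nonfluorescent dark holes, imaged by laser confocal microscopy; F-actin counterstained with rhodamine-phalloidin.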

[8] = test system: MDA-MB-231; assay: Induction of apoptosis in human MDA-MB-231 cells assessed as late apoptotic cells at 10 uM after 72 hrs by annexin-V/propidium iodide double staining based flow cytometry (reference value: 0.12%); assay type: functional
[9] = test system: MDA-MB-231; assay: Cell cycle arrest in human MDA-MB-231 cells assessed as accumulation at G1 phase at 10 uM after 72 hrs by propidium iodide staining based flow cytometry (reference value: 49.40%); assay type: functional
[10] = test system: MDA-MB-231; assay: Antiinvasive activity against human MDA-MB-231 cells assessed as reduction in number of black holes at 3 uM after 24 hrs by FITC-gelatin based confocal microscopy; assay type: functional, cell-based
In short: as §2

[11] = test system: MDA-MB-231; assay: Induction of DNA damage in human MDA-MB-231 cells assessed as increase in olive tail moment at 10 to 20 uM by comet assay; assay type: functional, cell-based
In short: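 Neutral comet assay on cells treated with 0, 10 or 20 μM for 24 h. DNA stained with SYBR Green I and imaged by fluorescence microscopy. Olive tail moment measured on 50 randomly selected cells per slide.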

[12] = test system: MDA-MB-231; assay: Antiproliferative activity against human MDA-MB-231 cells after 72 hrs by MTT assay; assay type: functional, cell-based
In short: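 MDA-MB-231 cells grown in DMEM with 10% FBS and penicillin/streptomycin at 37 °C under 5% CO2. Seeded at 5×10^3 cells/well for 24 h, then exposed to compound across a concentration range for 72 h. MTT (5 mg/mL in PBS) added for 5 h, formazan dissolved in DMSO, absorbance read at 570 nm. Three repeats.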

[13] = test system: MDA-MB-231; assay: Cell cycle arrest in human MDA-MB-231 cells assessed as accumulation at G2 phase at 5 uM after 72 hrs by propidium iodide staining based flow cytometry (reference value: 8%); assay type: functional
[14] = test system: HeLa; assay: Antiproliferative activity against human HeLa cells after 72 hrs by MTT assay; assay type: functional, cell-based
In short: as §1

[15] = test system: MDA-MB-231; assay: Cell cycle arrest in human MDA-MB-231 cells assessed as accumulation at S phase at 15 uM after 72 hrs by propidium iodide staining based flow cytometry (reference value: 42.60%); assay type: functional
[16] = test system: MDA-MB-231; assay: Antimetastasis activity in human MDA-MB-231 cells assessed reduction in number of paxillins at 5 to 10 uM after 24 hrs by immunofluorescence based assay
[17] = test system: MDA-MB-231; assay: Induction of morphological changes in human MDA-MB-231 cells assessed as roughening of cell membrane surface with large and numerous particles at 5 to 20 uM after 72 hrs; assay type: functional, cell-based
[18] = test system: MDA-MB-231; assay: Induction of apoptosis in human MDA-MB-231 cells assessed as early apoptotic cells at 15 uM after 72 hrs by annexin-V/propidium iodide double staining based flow cytometry (reference value: 0.02%); assay type: functional

Cc1coc2c3ccc4c(c3c3[nH]c(-c5ccc(O)cc5)nc3c12)CCCC4(C)C
Activity [1]: Active | Activity [2]: Active | Activity [3]: 2.73% | Activity [4]: 46.41% | Activity [5]: Active | IC50 [6]: 49.1 µM | Activity [7]: Active | Activity [8]: 0.35% | Activity [9]: 35.49% | Activity [10]: Active | Activity [11]: Active | Activity [12]: Dose-dependent effect | IC50 ([12]; MDA-MB-231, 72 h): 13.2 µM | Activity [13]: 11.21% | IC50 [14]: 39.8 µM | Activity [15]: 54.51% | Activity [16]: Active | Activity [17]: Active | Activity [18]: 6.73%
